Several values for one entry are separate records, joined by “and”; a condition that tells them apart may be missing. Identical values can stand only once. Entries after “also recorded” stand apart in the source; their conditions may differ.
Experiments:
PME-1 [1] = conditions: acylation of active-site serine nucleophile; cited from earlier work
PME-1 [2] = molecular target: T1, PME-1 (Mus musculus, UniProt Q8BVQ5); assay: ABPP-SILAC in Neuro-2A cells, PME-1; type: cell-based; conditions: 100 nM, 2 h
T1 sequence (Q8BVQ5 1-386): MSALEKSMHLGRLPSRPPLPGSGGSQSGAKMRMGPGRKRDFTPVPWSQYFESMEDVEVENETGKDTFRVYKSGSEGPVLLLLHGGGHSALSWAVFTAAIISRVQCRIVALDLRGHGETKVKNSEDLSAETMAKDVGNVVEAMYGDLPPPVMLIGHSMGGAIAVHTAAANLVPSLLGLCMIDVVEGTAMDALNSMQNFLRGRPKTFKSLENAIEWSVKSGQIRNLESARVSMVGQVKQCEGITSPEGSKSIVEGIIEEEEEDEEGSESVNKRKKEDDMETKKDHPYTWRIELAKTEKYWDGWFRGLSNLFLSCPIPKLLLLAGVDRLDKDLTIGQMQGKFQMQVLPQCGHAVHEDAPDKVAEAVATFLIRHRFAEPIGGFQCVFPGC
In short: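 Neuro-2A cells were grown in isotopically light or heavy amino acids: light cells got DMSO, heavy cells got test compound at 100 nM for 2 h. Proteomes were labelled with FP-biotin, mixed 1:1, avidin-enriched and analysed by LC/LC-MS/MS on an LTQ-Velos Orbitrap. Activity is the heavy:light MS1 ion ratio of tryptic peptides, reported as mean ± SEM over all peptides quantified per hydrolase.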

PME-1 [3] = molecular target: T1, PME-1; assay: Gel-based ABPP in situ in Neuro2A cells, PME-1; type: cell-based; conditions: up to 10 µM, 2 h
In short: (§1)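 Intact Neuro-2A cells were treated with test compound at 10–0.001 µM for 2 h. Membrane and soluble proteomes were then analysed by gel-based competitive ABPP, and IC50 was derived from the gel signal. Data are mean ± SEM, n = 3/group.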

ABHD10 [4] = molecular target: T2, ABHD10 (Mus musculus, UniProt Q6PE15); assay: ABPP-SILAC in Neuro-2A cells, ABHD10; type: cell-based
T2 sequence (Q6PE15 44-297): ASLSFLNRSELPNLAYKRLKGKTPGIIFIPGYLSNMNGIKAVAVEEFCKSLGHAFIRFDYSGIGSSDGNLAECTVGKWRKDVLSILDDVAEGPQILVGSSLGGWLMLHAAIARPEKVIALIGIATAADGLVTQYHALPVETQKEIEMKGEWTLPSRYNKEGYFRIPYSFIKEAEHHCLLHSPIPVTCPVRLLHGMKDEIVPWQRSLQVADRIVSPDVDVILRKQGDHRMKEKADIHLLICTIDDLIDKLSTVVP

serine hydrolases = assay: Gel-based ABPP in situ in Neuro2A cells, off-target serine hydrolases; type: cell-based, mouse
In short: as §1

ABHD10 [5] = molecular target: T2, ABHD10; assay: ABPP-SILAC in BW5147-derived mouse T-cell hybridoma cells, ABHD10; type: cell-based
In short: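 ABPP-SILAC in a second line, BW5147-derived mouse T-cell hybridoma cells. Cells were cultured in light or heavy amino acids and treated with DMSO or test compound. Proteomes were FP-biotin-labelled, combined 1:1, avidin-enriched and analysed by LC/LC-MS/MS. Serine hydrolase activity was quantified from heavy:light MS1 ratios of tryptic peptides.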

ABHD10 [6] = molecular target: T2, ABHD10; assay: Competitive ABPP of Neuro2A proteomes; type: biochemical
ABHD10 [7] = molecular target: T2, ABHD10; assay: Gel-based ABPP in situ in Neuro2A cells, ABHD10; type: cell-based; conditions: single treatment, 250 nM
In short: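 Neuro-2A cells received a single in situ treatment with test compound at 250 nM. ABHD10 activity was then followed by gel-based ABPP of cell proteomes over a period of up to 6 h after treatment.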

Row | SMILES | inhibition of PME-1 in cells and mice (PME-1 [1]) | disruption of PME-1 activity (ABPP-SILAC) (PME-1 [2]) | inhibition of PME-1 in situ (PME-1 [3]) | inhibition of ABHD10 (ABPP-SILAC), in words (ABHD10 [4]; 100 nM, 2 h) | loss in ABHD10 activity (ABHD10 [4]; 100 nM, 2 h, ABPP-SILAC, ~40 serine hydrolase activities detected) [%] | inhibition of ABHD10 at higher concentration (ABHD10 [4]; 250 nM) | concentration at which off-targets are detected (serine hydrolases) [µM] | inhibition of ABHD10 in second cell line (ABHD10 [5]) | selectivity for ABHD10 over ABHD6, PREP, PME-1, and other serine hydrolases (ABHD10 [6]) | IC50 (ABHD10 [6]; read-out: IC50 ABHD10, in vitro) | time complete inhibition of ABHD10 was maintained (ABHD10 [7])
1 | COC(=O)N1C(=O)[C@](c2ccccc2)(C2CCCC2)N1C(=O)OC [ABL127] | irreversibly inhibit | complete and selective disruption; also recorded: selective inhibition | – | – | – | – | – | – | – | – | –
2 | CCC1(c2ccc(C)cc2)C(=O)N(C(=O)OC(C)C)N1C(=O)OC(C)C (centres unmarked) [ABL303] | – | – | no significant inhibition | selective inhibition | > 95 | complete and selective inhibition | ≥ 1 | complete and selective inhibition | at least 40 fold | ~30 nM and 30 nM | at least 6 h
